What was measured:
[1] = Growth inhibition of human OVCAR8 cells after 48 hrs; format: functional; settings: OVCAR-8, 48 h
Summary of the method: (§1)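 NCI-60 human tumour cell line panel screen run at the US National Cancer Institute under its standard cytotoxicity protocol. It covers leukaemia, NSCLC, colon, CNS, melanoma, ovarian, renal, prostate and breast lines. An initial single-dose test was followed by five-dose testing with 48 h compound exposure.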

[2] = Growth inhibition of human BT549 cells after 48 hrs; format: functional; settings: BT-549, 48 h; summary of the method: as §1
[3] = Growth inhibition of human PC3 cells after 48 hrs; format: functional; settings: PC-3, 48 h; summary of the method: as §1
[4] = Growth inhibition of human UACC257 cells after 48 hrs; format: functional; settings: UACC-257, 48 h
Summary of the method: (§2)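 Run by the NCI 58-cell-line screen under its standard cytotoxicity protocol. Compounds were first tested at a single dose, then at five doses. Cells were exposed to compound for 48 h.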

NCI-H23 = assay: Growth inhibition of human NCI-H23 cells after 48 hrs; format: functional; settings: NCI-H23, 48 h; summary of the method: as §1
[5] = Cytotoxicity against human fibroblasts assessed as cell viability after 24 hrs incubation by MTT assay; format: cell-based; settings: Fibroblast
Summary of the method: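 Cell lines came from DSMZ; primary human fibroblasts served as non-cancer controls. Cells were grown in medium with 10% FCS, seeded at 50,000 cells/ml, and grown 2 days at 37 °C, 10% CO2. Serial dilutions were then added for 24 h. MTT (final 0.5 mg/ml) was added for 2 h. Formazan was pelleted, PBS-washed, dissolved in isopropanol/0.4% HCl and read at 590 nm. Two parallel experiments were run. IC50 was taken as the concentration giving 50% of untreated-control absorbance.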

[6] = Growth inhibition of human SF539 cells after 48 hrs; format: functional; settings: SF-539, 48 h; summary of the method: as §1
SK-OV-3 = assay: Growth inhibition of human SKOV3 cells after 48 hrs; format: functional; settings: SK-OV-3, 48 h; summary of the method: as §2
Escherichia coli = assay: Antimicrobial activity against Escherichia coli tolC assessed as inhibition at 20 ug/6 mm disk after 1 to 2 days by agar diffusion assay; format: functional
Summary of the method: (§3)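 Standard agar diffusion: 6-mm paper disks loaded with 20 µg of compound were placed on inoculated plates. Inhibition-zone diameter (mm) was read after 1 and 2 days of growth.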

[7] = Growth inhibition of human UACC62 cells after 48 hrs; format: functional; settings: UACC-62, 48 h; summary of the method: as §2
Pseudomonas aeruginosa = assay: Antimicrobial activity against Pseudomonas aeruginosa assessed as inhibition at 20 ug/6 mm disk after 1 to 2 days by agar diffusion assay; format: functional; summary of the method: as §3
[8] = Growth inhibition of human UO31 cells after 48 hrs; format: functional; settings: UO-31, 48 h; summary of the method: as §2
MCF7 = assay: Growth inhibition of human MCF7 cells after 48 hrs; format: functional; settings: MCF7, 48 h; summary of the method: as §1
NCI-H460 = assay: Growth inhibition of human NCI-H460 cells after 48 hrs; format: functional; settings: NCI-H460, 48 h; summary of the method: as §1
[9] = Growth inhibition of human NCI-ADR-RES cells after 48 hrs; format: functional; summary of the method: as §1
CAKI-1 = assay: Growth inhibition of human CAKI-1 cells after 48 hrs; format: functional; settings: CAKI-1, 48 h; summary of the method: as §1
[10] = read-out: pLC50 (the source's name) (converted)

CC1=C(SCCC(=O)OCC(=O)NCCC[Te]c2ccccc2)C(=O)c2ccccc2C1=O
GI50 [1]: 2.75 µM | LC50 [1]: 51.3 µM | TGI ([1]; read-out: pTGI (converted)): 11.5 µM | GI50 [2]: 1.66 µM | LC50 (concentration killing 50% of cells) [2]: 9.77 µM | TGI ([2]; read-out: pTGI (converted)): 4.07 µM | GI50 [3]: 2.4 µM | LC50 [3]: 42.7 µM | TGI ([3]; read-out: pTGI (converted)): 12 µM | GI50 [4]: 2.75 µM | CC50 [4, 10]: 32.4 µM | TGI ([4]; read-out: pTGI (converted)): 7.94 µM | GI50 (NCI-H23): 2.29 µM | CC50 (NCI-H23; [10]): 44.7 µM | TGI (NCI-H23; read-out: pTGI (converted)): 7.41 µM | IC50 [5]: 13 µM | GI50 [6]: 2.09 µM | CC50 [6, 10]: 27.5 µM | TGI ([6]; read-out: pTGI (converted)): 6.61 µM | GI50 (SK-OV-3): 1.74 µM | CC50 (SK-OV-3; [10]): 12.3 µM | TGI (SK-OV-3; read-out: pTGI (converted)): 4.37 µM | diameter of the inhibition zone (DIZ) (Escherichia coli): 11 mm | GI50 [7]: 1.86 µM | CC50 [7, 10]: 13.5 µM | TGI ([7]; read-out: pTGI (converted)): 4.57 µM | diameter of the inhibition zone (DIZ) (Pseudomonas aeruginosa): 12 mm | GI50 [8]: 1.86 µM | LC50 [8]: 36.3 µM | TGI ([8]; read-out: pTGI (converted)): 9.55 µM | GI50 (MCF7): 2.95 µM | LC50 (concentration killing 50% of cells) (MCF7): 57.5 µM | TGI (MCF7; read-out: pTGI (converted)): 12.3 µM | GI50 (NCI-H460): 1.32 µM | CC50 (NCI-H460; [10]): 51.3 µM | TGI (NCI-H460; read-out: pTGI (converted)): 4.17 µM | GI50 [9]: 2.69 µM | LC50 [9]: 55 µM | TGI ([9]; read-out: pTGI (converted)): 10.2 µM | GI50 (CAKI-1): 2.95 µM | LC50 (CAKI-1): 39.8 µM | TGI (CAKI-1; read-out: pTGI (converted)): 11.2 µM

From ChEMBL document CHEMBL3351600, “Sulfur, selenium and tellurium pseudopeptides: synthesis and biological evaluation” (Bioorg Med Chem, 2014)
